Only some compounds are listed: those with a hit (about 4.5% of all), similar ones and a draw of the others.
PHOSPHO1 block: blocks human PHOSPHO1 phosphatase activity; Q8TCT1; recombinant PHOSPHO1, absorbance phosphatase assay; inhibition, % at 13.3 µM; 1.1% of 290,000 active; AID 1565; in the data active means inhibition above about 60%
MrgX1 PAM: allosterically activates human MrgX1 receptor signaling; MrgX1-HEK293, Fluo-4 calcium flux, FDSS; stronger effect = higher value; B-score at 10 µM; 0.63% of 310,000 active; AID 588675;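 active means plate-corrected calcium response at least 3 library SD above typical, normal starting fluorescence, not activating the receptor alone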;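 further: compound read alongside a low EC10 to EC30 dose of BAM8-22 agonist; peak minus trough fluorescence over baseline measured at the second addition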
Target sequence (Q96LB2 whole entry, looked up): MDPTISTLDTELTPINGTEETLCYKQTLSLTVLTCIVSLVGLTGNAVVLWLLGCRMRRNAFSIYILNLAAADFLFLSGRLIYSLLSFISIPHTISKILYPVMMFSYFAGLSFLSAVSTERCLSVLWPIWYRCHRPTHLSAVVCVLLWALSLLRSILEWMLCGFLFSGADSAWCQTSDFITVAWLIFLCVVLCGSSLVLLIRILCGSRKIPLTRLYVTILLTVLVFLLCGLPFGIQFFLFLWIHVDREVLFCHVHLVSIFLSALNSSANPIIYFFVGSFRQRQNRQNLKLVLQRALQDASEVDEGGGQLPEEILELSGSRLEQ
RGS4 block: human RGS4 inhibition | 0.45% of 310,000 active | P49798 | AID 463165 | B-score at 10 µM | HEK293 M3R/RGS4 inducible, Fluo-4 calcium flux; stronger effect = higher value; triggered by carbachol at its EC20;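 active means B-score, a plate-corrected calcium signal, over three deviations above library mean, with baseline fluorescence within five deviations of library mean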;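 further: RGS4 expression induced by doxycycline in cells with stable M3 receptor; B-score is computed from the integrated fluorescence ratio over baseline after carbachol; higher B-score means a larger calcium signal and so more RGS4 inhibition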
Target sequence (P49798 whole entry, looked up): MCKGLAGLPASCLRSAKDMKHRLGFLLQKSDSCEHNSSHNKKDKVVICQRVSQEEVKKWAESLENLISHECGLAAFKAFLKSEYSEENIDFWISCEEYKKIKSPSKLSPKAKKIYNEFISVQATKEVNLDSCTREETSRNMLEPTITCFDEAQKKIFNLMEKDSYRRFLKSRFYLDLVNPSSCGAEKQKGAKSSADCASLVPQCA
MrgX1 antagonist: antagonists of human MrgX1 receptor; Q96LB2; MRGX1-HEK293 calcium flux, Fluo-4, BAM8-22 antagonism; stronger effect = lower value; 1.3% of 310,000 active; AID 588676; B-score at 10 µM;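 active means calcium-response B-score plate-corrected more than 3 library SD below zero, starting fluorescence within 5 deviations, no agonist response on first addition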;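 further: peak minus trough fluorescence over baseline after final BAM8-22 challenge near maximal dose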
RGS4 act: RGS4 potentiation or activation | HEK293 M3R/inducible RGS4, carbachol calcium flux Fluo4; stronger effect = lower value | B-score at 10 µM | 0.92% of 310,000 active | AID 463111;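 active means B-score of the integrated calcium signal more than 4 SD below the library mean, with starting fluorescence not abnormally high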;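 further: negative B-score means reduced calcium response which marks RGS4 activation or potentiation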
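System – HEK293 FlpIn-TREx cells, stable M3R, doxycycline-inducible RGS4 · Reagent – ECmax carbachol challenge · Times – compound preincubation 20 min at room temperature before agonist · Technique – Fluo4 fluorescence kinetic imaging of calcium · Measure – B score of integrated Fluo4 ratio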
MrgX1 ag: activates human MrgX1 receptor signaling | Q96LB2 | MrgX1-HEK293 cells, Fluo-4 calcium fluorescence, agonist mode; stronger effect = higher value | B-score at 10 µM | 0.44% of 310,000 active;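 active means calcium response B-score plate-corrected fluorescence ratio at least 3 library SD, with starting fluorescence B-score inside 5 SD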
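System: HEK293 cells stably expressing human MrgX1 receptor; Dosing: test compound in the initial addition of three; Schedule: overnight plating, then 30 min 37 °C plus 30 min room-temperature dye loading; Detection: kinetic calcium dye fluorescence, Fluo-4 NW; Controls: per-plate positive and negative controls for Z′ factor.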
An asterisk follows results filed as active.

How did CCOC(=O)C1CCN(CCC(=O)Nc2ccc(C)c(C)c2)CC1 do in these assays?
PHOSPHO1 block: 8; MrgX1 PAM: inactive; RGS4 block: inactive; MrgX1 antagonist: inactive; RGS4 act: inactive; MrgX1 ag: inactive

What do the screens show for `COc1cc(Cl)c(C)cc1NC(=O)COC(=O)c1cc[n+]([O-])cc1`?
PHOSPHO1 block: 28; MrgX1 PAM: inactive; RGS4 block: inactive; MrgX1 antagonist: inactive; RGS4 act: inactive; MrgX1 ag: inactive

What do the screens show for `COc1ccc(-c2nc3ccccc3nc2-c2ccc(OC)cc2)cc1`?
MrgX1 PAM: inactive; RGS4 block: inactive; MrgX1 antagonist: inactive; RGS4 act: -7*; MrgX1 ag: inactive

Results for CCOc1ccc(CCNC(=O)c2cccc(S(=O)(=O)N3CC(C)OC(C)C3)c2)cc1OCC (stereo not drawn) ?
MrgX1 PAM: inactive; RGS4 block: inactive; MrgX1 antagonist: -6.5*; RGS4 act: inactive; MrgX1 ag: inactive

How did S=c1[nH]nc(-c2ccco2)n1-c1ccccc1Cl do in these assays?
PHOSPHO1 block: -75; MrgX1 PAM: inactive; RGS4 block: inactive; MrgX1 antagonist: inactive; RGS4 act: inactive; MrgX1 ag: inactive

What do the screens show for `CC1Nc2ncnc(N3CCc4ccccc4C3)c2N(Cc2ccc(Br)cc2)C1=O` (stereo not drawn)?
MrgX1 PAM: inactive; RGS4 block: inactive; MrgX1 antagonist: inactive; RGS4 act: -9*; MrgX1 ag: inactive

What do the screens show for `C/C(=N/OC(=O)c1c(-c2ccccc2Cl)noc1C)c1cnccn1`?
PHOSPHO1 block: 52; MrgX1 PAM: inactive; RGS4 block: inactive; MrgX1 antagonist: inactive; RGS4 act: -9.8*; MrgX1 ag: inactive

What do the screens show for `CCn1c(CC(=O)Nc2ccc(C)cc2)nnc1SCC(=O)NCCc1ccccc1`?
PHOSPHO1 block: -8; MrgX1 PAM: inactive; RGS4 block: inactive; MrgX1 antagonist: -5.5*; RGS4 act: inactive; MrgX1 ag: inactive

What do the screens show for `Cc1cc(N(C)Cc2ccccc2)nc2cc(O)ccc12`?
PHOSPHO1 block: 11; MrgX1 PAM: inactive; RGS4 block: inactive; MrgX1 antagonist: inactive; RGS4 act: inactive; MrgX1 ag: inactive

How did O=C(OCC(=O)N1CCN(C(=O)c2ccco2)CC1)c1cc(-c2ccc(Cl)c(Cl)c2Cl)nc2ccccc12 do in these assays?
PHOSPHO1 block: 20; MrgX1 PAM: inactive; RGS4 block: inactive; MrgX1 antagonist: inactive; RGS4 act: inactive; MrgX1 ag: inactive

Results for Cc1ccc(C(=O)CSc2n[nH]c(C)n2)cc1 ?
PHOSPHO1 block: 92*; MrgX1 PAM: inactive; RGS4 block: inactive; MrgX1 antagonist: inactive; RGS4 act: inactive; MrgX1 ag: inactive

Results for CC(C)NC(=O)NC(=O)CN1c2cccc3cccc(c23)S1(=O)=O ?
PHOSPHO1 block: 44; MrgX1 PAM: inactive; RGS4 block: inactive; MrgX1 antagonist: inactive; RGS4 act: inactive; MrgX1 ag: inactive

What do the screens show for `CCOC(=O)/C(=N/Nc1ccc(C)cc1)S(=O)(=O)c1ccc(Cl)cc1`?
PHOSPHO1 block: 14; MrgX1 PAM: inactive; RGS4 block: inactive; MrgX1 antagonist: inactive; RGS4 act: -8*; MrgX1 ag: inactive

How did O=C(CN1CCCCC1)N1N=C(c2cccs2)CC1c1cccs1 (stereo not drawn) do in these assays?
PHOSPHO1 block: 26; MrgX1 PAM: inactive; RGS4 block: inactive; MrgX1 antagonist: inactive; RGS4 act: -8*; MrgX1 ag: inactive

Results for CC(=O)O[C@H]1[C@H](C)OC=C[C@@H]1OC(C)=O ?
PHOSPHO1 block: -19; MrgX1 PAM: inactive; RGS4 block: inactive; MrgX1 antagonist: inactive; RGS4 act: inactive; MrgX1 ag: inactive

What do the screens show for `COC(=O)Cn1cc([N+](=O)[O-])nc1C`?
PHOSPHO1 block: -3; MrgX1 PAM: inactive; RGS4 block: inactive; MrgX1 antagonist: inactive; RGS4 act: inactive; MrgX1 ag: inactive

Results for CCC(C)(C)n1nnnc1C(c1ccc(O)c(OC)c1)N1CCN(c2nc3ccccc3s2)CC1 (stereo not drawn) ?
PHOSPHO1 block: 68*; MrgX1 PAM: inactive; RGS4 block: inactive; MrgX1 antagonist: inactive; RGS4 act: inactive; MrgX1 ag: inactive

What do the screens show for `CN1C(=O)C(O)(CC(=O)c2ccc(F)cc2)c2cc(Br)ccc21` (stereo not drawn)?
PHOSPHO1 block: 6; MrgX1 PAM: inactive; RGS4 block: inactive; MrgX1 antagonist: -5.1*; RGS4 act: inactive; MrgX1 ag: inactive

What do the screens show for `Cc1cc(NS(=O)(=O)c2ccc(Nc3nc(-c4sc(N)nc4C)cs3)cc2)no1`?
PHOSPHO1 block: -20; MrgX1 PAM: inactive; RGS4 block: inactive; MrgX1 antagonist: inactive; RGS4 act: inactive; MrgX1 ag: inactive

How did O=C(NN=C1CCCCCCCCCCC1)c1cccnc1 do in these assays?
PHOSPHO1 block: 7; MrgX1 PAM: inactive; RGS4 block: inactive; MrgX1 antagonist: inactive; RGS4 act: inactive; MrgX1 ag: inactive

Results for COc1ccc(CN(C)CC(=O)N2CCc3ccccc3C2)cc1 ?
PHOSPHO1 block: 31; MrgX1 PAM: inactive; RGS4 block: inactive; MrgX1 antagonist: inactive; RGS4 act: inactive; MrgX1 ag: inactive

How did Cc1nnc(SCC(=O)Nc2ccc([N+](=O)[O-])cc2)n1CC1CCCO1 (stereo not drawn) do in these assays?
PHOSPHO1 block: 13; MrgX1 PAM: inactive; RGS4 block: inactive; MrgX1 antagonist: inactive; RGS4 act: inactive; MrgX1 ag: inactive

What do the screens show for `CC(=O)N1c2ccc(S(=O)(=O)N3CCCCC3)cc2CC1C(=O)NCc1ccccc1C` (stereo not drawn)?
PHOSPHO1 block: 28; MrgX1 PAM: inactive; RGS4 block: inactive; MrgX1 antagonist: inactive; RGS4 act: inactive; MrgX1 ag: inactive

What do the screens show for `COCC(=O)Nc1ccc([N+](=O)[O-])cc1OC`?
PHOSPHO1 block: 2; MrgX1 PAM: inactive; RGS4 block: inactive; MrgX1 antagonist: inactive; RGS4 act: inactive; MrgX1 ag: inactive

Results for O=C1CN(C(=O)NCCC(=O)NC2CCCCC2)c2ccccc2N1 ?
PHOSPHO1 block: 49; MrgX1 PAM: inactive; RGS4 block: inactive; MrgX1 antagonist: inactive; RGS4 act: inactive; MrgX1 ag: inactive

Results for CCCCn1c(-c2csc3c2CCCC3)n[nH]c1=S ?
PHOSPHO1 block: 100*; MrgX1 PAM: inactive; RGS4 block: inactive; MrgX1 antagonist: inactive; RGS4 act: inactive; MrgX1 ag: inactive
